According to ChEMBL document CHEMBL1828605, “Synthesis, antiviral activity, cytotoxicity and cellular pharmacology of l-3'-azido-2',3'-dideoxypurine nucleosides” (Eur J Med Chem, 2011):

Legend:
[1] = target: Human immunodeficiency virus type 1 reverse transcriptase (Human immunodeficiency virus 1, UniProt Q72547); test: Binding affinity to HIV1 reverse transcriptase assessed as L-3'-azido-NTP incorporation in nascent DNA
[2] = target: Human immunodeficiency virus type 1 reverse transcriptase (Human immunodeficiency virus 1) (UniProt Q72547); test: Ratio Kpol to Kd for wild type HIV 1 reverse transcriptase
Method in brief: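 Pre-steady-state single-turnover incorporation by purified WT HIV-1 RT (200 nM, final), pre-incubated with 20 nM T/P substrate, then mixed with nucleotide at varying concentrations plus metal ions. Reaction at 37 °C in 50 mM Tris-HCl pH 7.5, 50 mM KCl, 10 mM MgCl₂. Aliquots quenched in gel loading buffer at 1-60 min. 20mer→21mer conversion quantified on gel. k_obs from burst fit, k_pol and K_d from hyperbolic fit, efficiency taken as k_pol/K_d.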

[3] = target: Human immunodeficiency virus type 1 reverse transcriptase (Human immunodeficiency virus 1) (UniProt Q72547); test: Selectivity ratio of Kpol to Kd for dATP to Kpol to Kd for compound at HIV1 reverse transcriptase
[4] = system: Human immunodeficiency virus 1; test: Antiviral activity against HIV1 LAV1 infected in phytohemagglutininin-stimulated human PBMC assessed as RT level after 6 days by microdilution plate assay; assay type: functional, organism-based
PBMC [5] = test: Cytotoxicity against phytohemagglutininin-stimulated human PBMC after 6 days by trypan blue exclusion assay; assay type: cell-based; conditions: 144 h
Vero = test: Cytotoxicity against african green monkey Vero cells after 3 days by hemocytometry; assay type: cell-based; conditions: Chlorocebus sabaeus, 72 h
Hepatitis B virus = test: Antiviral activity against Hepatitis B virus infected in human HepAD38 assessed as reduction of viral DNA level on day 7 by quantitative-PCR assay analysis; assay type: functional, organism-based
CCRF-CEM = test: Cytotoxicity against human CEM cells after 6 days by trypan blue exclusion assay; assay type: cell-based; conditions: 144 h
[6] = Cytotoxicity against human HepAD38 cells; assay type: cell-based
[7] = target: Human immunodeficiency virus type 1 reverse transcriptase (Human immunodeficiency virus 1) (UniProt Q72547); test: Selectivity ratio of Kpol to Kd for dCTP to Kpol to Kd for compound at HIV1 reverse transcriptase
PBMC [8] = test: Drug metabolism in human phytohemagglutininin-stimulated human PBMC assessed as 9-(3-azido-2,3-dideoxy-b-L-ribofuranosyl)-2-amino-6-chloropurine diphosphate level per 10^6 cells at 50 uM after 4 hrs by LC-MS/MS analysis; assay type: ADME, cell-based
Method in brief: (§1)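 PHA-activated human PBM cells incubated with nucleoside at 50 μM for 4 h at 37 °C, then PBS-washed. Intracellular nucleoside and nucleotide metabolites were extracted with 60% ice-cold methanol, dried, redissolved in HPLC mobile phase, and quantified by LC-MS/MS.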

PBMC [9] = test: Drug metabolism in human phytohemagglutininin-stimulated human PBMC assessed as compound level per 10^6 cells at 50 uM after 4 hrs by LC-MS/MS analysis; assay type: ADME, cell-based
PBMC [10] = test: Drug metabolism in human phytohemagglutininin-stimulated human PBMC assessed as 9-(3-azido-2,3-dideoxy-b-L-ribofuranosyl)-2-amino-6-chloropurine monophosphate level per 10^6 cells at 50 uM after 4 hrs by LC-MS/MS analysis; assay type: ADME, cell-based; method in brief: as §1
PBMC [11] = test: Drug metabolism in human phytohemagglutininin-stimulated human PBMC assessed as 9-(3-azido-2,3-dideoxy-b-L-ribofuranosyl)-2-amino-6-chloropurine triphosphate level per 10^6 cells at 50 uM after 4 hrs by LC-MS/MS analysis; assay type: ADME, cell-based; method in brief: as §1
PBMC [12] = test: Drug metabolism in human phytohemagglutininin-stimulated human PBMC assessed as 9-(3-azido-2,3-dideoxy-b-L-ribofuranosyl)-2-amino-6-chloropurine level per 10^6 cells at 50 uM after 4 hrs by LC-MS/MS analysis; assay type: ADME, cell-based; method in brief: as §1
PBMC [13] = test: Drug metabolism in human phytohemagglutininin-stimulated human PBMC assessed as 30-azido-20,30-dideoxy-b-L-adenosine triphosphate level per 10^6 cells at 50 uM after 4 hrs by LC-MS/MS analysis; assay type: ADME, cell-based; method in brief: as §1
PBMC [14] = test: Drug metabolism in human phytohemagglutininin-stimulated human PBMC assessed as 30-azido-20,30-dideoxy-b-L-adenosine monophosphate level per 10^6 cells at 50 uM after 4 hrs by LC-MS/MS analysis; assay type: ADME, cell-based; method in brief: as §1
PBMC [15] = test: Drug metabolism in human phytohemagglutininin-stimulated human PBMC assessed as 30-azido-20,30-dideoxy-b-L-adenosine diphosphate level per 10^6 cells at 50 uM after 4 hrs by LC-MS/MS analysis; assay type: ADME, cell-based; method in brief: as §1
PBMC [16] = test: Drug metabolism in human phytohemagglutininin-stimulated human PBMC assessed as 30-azido-20,30-dideoxy-b-L-adenosine level per 10^6 cells at 50 uM after 4 hrs by LC-MS/MS analysis; assay type: ADME, cell-based; method in brief: as §1
[17] = Human immunodeficiency virus 1, LAV1, 144 h
[18] = Hepatitis B virus, HePAD38, 168 h

Q: What does the source list for `[N-]=[N+]=N[C@@H]1C[C@@H](n2cnc3c(N)nc(N)nc32)O[C@H]1COP(=O)(O)OP(=O)(O)OP(=O)(O)O`?
A: Kd [1]: 2.3 µM; Ratio [2]: 0.062 µM⁻¹ min⁻¹; Selectivity ratio [3]: 7340

Q: With `[N-]=[N+]=N[C@@H]1C[C@@H](n2cnc3c(N)ncnc32)O[C@H]1COP(=O)(O)OP(=O)(O)OP(=O)(O)O` as the compound, how does the Kd [1] read?
A: Its Kd is 15 µM.

Q: What about the Ratio [2] of the same compound?
A: The Ratio was 0.023 µM⁻¹ min⁻¹.

Q: What about the Selectivity ratio [3] of the same compound?
A: Its Selectivity ratio is 19800.

Q: Which results are given for `CCOC(=O)[C@H](C)NP(=O)(OC[C@@H]1O[C@H](n2cnc3c(Cl)ncnc32)C[C@H]1N=[N+]=[N-])Oc1ccccc1` (stereo not given in full)?
A: EC50 [4, 17]: 16.5 µM; EC90 [4, 17]: 83.1 µM; IC50 (PBMC [5]): 69.2 µM; IC50 (Vero): > 100 µM; EC50 (Hepatitis B virus; [18]): > 100 µM; IC50 (CCRF-CEM): 5.8 µM; Activity [6]: Non-toxic

Q: For `Cc1cn([C@H]2C[C@H](N=[N+]=[N-])[C@@H](CO[P@](=O)(O)O[P@](=O)(O)OP(=O)(O)O)O2)c(=O)[nH]c1=O` (single isomer, unassigned) [ZIDOVUDINE TRIPHOSPHATE], which Kd [1] is on record?
A: The Kd was 55 µM.

Q: With `Cc1cn([C@H]2C[C@H](N=[N+]=[N-])[C@@H](CO)O2)c(=O)[nH]c1=O` (stereo in doubt) [ZIDOVUDINE] as the compound, how does the EC50 (Hepatitis B virus) read?
A: The EC50 was greater than 10 µM.

Q: What does the source list for `Cc1cn([C@H]2C[C@H](N=[N+]=[N-])[C@@H](CO)O2)c(=O)[nH]c1=O` (stereo in doubt; 27) [ZIDOVUDINE]?
A: EC50 [4]: > 100 µM; EC90 [4]: > 100 µM; EC50 (Hepatitis B virus): > 100 µM; Activity [6]: Non-toxic

Q: With `Nc1ccn([C@@H]2CS[C@H](COP(=O)(O)OP(=O)(O)OP(=O)(O)O)O2)c(=O)n1` [LAMIVUDINE TRIPHOSPHATE] as the compound, how does the Kd [1] read?
A: The Kd was 0.13 µM.

Q: And the Ratio [2]?
A: The Ratio was 5.46 µM⁻¹ min⁻¹.

Q: What about the Selectivity ratio [7] of the same compound?
A: Its Selectivity ratio is 11.9.

Q: Which EC50 [4, 17] does the source give for `CCOC(=O)[C@H](C)NP(=O)(OC[C@@H]1O[C@H](n2cnc3c(O)nc(N)nc32)C[C@H]1N=[N+]=[N-])Oc1ccccc1` (stereo not given in full) here?
A: The EC50 was greater than 100 µM.

Q: And the EC90 [4, 17]?
A: Its EC90 is greater than 100 µM.

Q: And the IC50 (PBMC [5])?
A: Its IC50 is greater than 100 µM.

Q: What about the IC50 (Vero) of the same compound?
A: The IC50 was greater than 100 µM.

Q: And the EC50 (Hepatitis B virus; [18])?
A: The EC50 was greater than 100 µM.

Q: And the IC50 (CCRF-CEM)?
A: Its IC50 is greater than 100 µM.

Q: And the Activity [6]?
A: Its Activity is “Non-toxic”.

Q: What does the source list for `CCOC(=O)[C@H](C)NP(=O)(OC[C@@H]1O[C@H](n2cnc3c(Cl)nc(N)nc32)C[C@H]1N=[N+]=[N-])Oc1ccccc1` (stereo not given in full)?
A: EC50 [4, 17]: 16.5 µM; EC90 [4, 17]: 55.9 µM; Activity (PBMC [8]): 190 fmol; IC50 (PBMC [5]): 71 µM; IC50 (Vero): > 100 µM; Activity (PBMC [9]): 12 fmol; EC50 (Hepatitis B virus; [18]): > 100 µM; IC50 (CCRF-CEM): 23.1 µM; Activity [6]: Non-toxic; Activity (PBMC [10]): 430 fmol; Activity (PBMC [11]): 10 fmol; Activity (PBMC [12]): 49 fmol

Q: For `Nc1ncnc2c1ncn2[C@H]1C[C@H](O)[C@@H](COP(=O)(O)OP(=O)(O)OP(=O)(O)O)O1`, which Ratio [2] is on record?
A: Its Ratio is 455 µM⁻¹ min⁻¹.

Q: Which Kd [1] does the source give for `Nc1ccn([C@H]2C[C@H](O)[C@@H](CO)O2)c(=O)n1` [DOXECITINE] here?
A: Its Kd is 1.1 µM.

Q: And the Ratio [2]?
A: Its Ratio is 65 µM⁻¹ min⁻¹.

Q: For `CCOC(=O)[C@H](C)NP(=O)(OC[C@@H]1O[C@H](n2cc(C)c(=O)[nH]c2=O)C[C@H]1N=[N+]=[N-])Oc1ccccc1` (stereo not given in full), which EC50 [4, 17] is on record?
A: The EC50 was greater than 100 µM.

Q: What about the EC90 [4, 17] of the same compound?
A: The EC90 was greater than 100 µM.

Q: And the IC50 (PBMC [5])?
A: The IC50 was greater than 100 µM.

Q: And the IC50 (Vero)?
A: Its IC50 is greater than 100 µM.

Q: What about the EC50 (Hepatitis B virus; [18]) of the same compound?
A: Its EC50 is greater than 100 µM.

Q: And the IC50 (CCRF-CEM)?
A: Its IC50 is greater than 100 µM.

Q: What about the Activity [6] of the same compound?
A: Its Activity is “Non-toxic”.

Q: With `CCOC(=O)[C@H](C)NP(=O)(OC[C@@H]1O[C@H](n2cnc3c(N)nc(N)nc32)C[C@H]1N=[N+]=[N-])Oc1ccccc1` (stereo not given in full) as the compound, how does the EC50 [4, 17] read?
A: The EC50 was 15.8 µM.

Q: What about the EC90 [4, 17] of the same compound?
A: The EC90 was greater than 100 µM.

Q: What about the IC50 (PBMC [5]) of the same compound?
A: Its IC50 is greater than 100 µM.

Q: What about the IC50 (Vero) of the same compound?
A: Its IC50 is greater than 100 µM.

Q: And the EC50 (Hepatitis B virus; [18])?
A: The EC50 was greater than 100 µM.

Q: What about the IC50 (CCRF-CEM) of the same compound?
A: The IC50 was greater than 100 µM.

Q: And the Activity [6]?
A: Its Activity is “Non-toxic”.

Q: Which results are given for `CCOC(=O)[C@H](C)NP(=O)(OC[C@@H]1O[C@H](n2cnc3c(N)ncnc32)C[C@H]1N=[N+]=[N-])Oc1ccccc1` (stereo not given in full)?
A: EC50 [4, 17]: 1.4 µM; EC90 [4, 17]: 15.6 µM; Activity (PBMC [13]): 7400 fmol; IC50 (PBMC [5]): > 100 µM; IC50 (Vero): > 100 µM; Activity (PBMC [14]): 4200 fmol; EC50 (Hepatitis B virus; [18]): > 100 µM; IC50 (CCRF-CEM): > 100 µM; Activity (PBMC [15]): 1200 fmol; Activity [6]: Non-toxic; Activity (PBMC [16]): 7500 fmol

Q: With `Nc1ccn([C@@H]2CS[C@H](CO)O2)c(=O)n1` [LAMIVUDINE] as the compound, how does the IC50 (PBMC [5]) read?
A: Its IC50 is greater than 100 µM.

Q: And the IC50 (Vero)?
A: Its IC50 is greater than 100 µM.

Q: What about the EC50 (Hepatitis B virus; [18]) of the same compound?
A: Its EC50 is 0.06 µM.

Q: And the IC50 (CCRF-CEM)?
A: Its IC50 is greater than 100 µM.

Q: What about the Activity [6] of the same compound?
A: Its Activity is “Non-toxic”.

Q: With `[N-]=[N+]=N[C@@H]1C[C@@H](n2cnc3c(O)nc(N)nc32)O[C@H]1COP(=O)(O)OP(=O)(O)OP(=O)(O)O` as the compound, how does the Kd [1] read?
A: Its Kd is 0.23 µM.
